Inhibition data for 24 molecules are collected here from ChEMBL document CHEMBL3232963, “Discovery of a potent and selective α3β4 nicotinic acetylcholine receptor antagonist from an α-conotoxin synthetic combinatorial library” (J Med Chem, 2014).

Numbered stars: 1 amine (or outer) side, 2 acyl side, 3 side chain; on linkers, the order of the positions; unused ones are H or OH. Bridge positions count the residues as written; N and C are the ends. Square brackets hold non-standard residues; d marks the D form. Peptide text beside a SMILES is read from it. X1 = O=C([C@H](CC1C=Nc2ccccc21)N[*:1])[*:2]; Nle = CCCC[C@H](N)C(=O)O; Nva = CCC[C@H](N)C(=O)O; Abu = CC[C@H](N)C(=O)O

For the assay, the target named is Neuronal acetylcholine receptor; alpha3/beta4 (Rattus norvegicus) (UniProt P04757+P12392). The experiment in a line: Antagonist activity at rat alpha3beta4 nAChR expressed in HEK293 cells assessed as inhibition of epibatadine-induced effect at 10 uM after 30 mins by fluorescent membrane potential assay relative to mecamylamine. It is filed as cell-based. In short, it runs like this:
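Rat α3β4 nAChR stably expressed in HEK293 cells; crude, SPE-desalted individual peptides tested at 10 μM in HBSS with membrane potential blue dye, 30 min at 37 °C. Fluorescence change read after epibatidine (0.1 μM). Percent inhibition set against 10 μM mecamylamine taken as 100%.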
The term inhibition denotes the change of the read-out against control, counted positive when it falls. As to `CCC[C@@H]1NC(=O)[C@H](Cc2c[nH]c3ccccc23)NC(=O)[C@H]([C@H](C)CC)NC(=O)[C@@H]2CSSC[C@H](NC(=O)CN)C(=O)N[C@@H](CSSC[C@@H](C(=O)O)NC(=O)[C@H](Cc3ccc(O)cc3)NC1=O)C(=O)N[C@@H](CO)C(=O)N[C@@H](Cc1cnc[nH]1)C(=O)N1CCC[C@H]1C(=O)N1CCC[C@H]1C(=O)N2`, the inhibition is 56.5%.
As to `CCC[C@@H]1NC(=O)[C@H](Cc2c[nH]c3ccccc23)NC(=O)[C@H](Cc2ccccc2)NC(=O)[C@@H]2CSSC[C@H](NC(=O)CN)C(=O)N[C@@H](CSSC[C@@H](C(=O)O)NC(=O)[C@@H]3CCCN3C1=O)C(=O)N[C@@H](CO)C(=O)N[C@@H](Cc1cnc[nH]1)C(=O)N1CCC[C@H]1C(=O)N[C@@H](CC)C(=O)N2` (H-GCCSHP[Abu]CFW[Nva]PC-OH; disulfide 2-8, 3-13), the inhibition amounted to 36.2%.
With `CCCC[C@@H]1NC(=O)[C@H](Cc2c[nH]c3ccccc23)NC(=O)[C@H](Cc2ccccc2)NC(=O)[C@@H]2CSSC[C@H](NC(=O)CN)C(=O)N[C@@H](CSSC[C@@H](C(=O)O)NC(=O)[C@@H]3CCCN3C1=O)C(=O)N[C@@H](CO)C(=O)N[C@@H](Cc1cnc[nH]1)C(=O)N1CCC[C@H]1C(=O)N1CCC[C@H]1C(=O)N2` (H-GCCSHPPCFW[Nle]PC-OH; disulfide 2-8, 3-13) the figure was 15.3%; with `CCCC[C@@H]1NC(=O)[C@H](CO)NC(=O)[C@@H]2CSSC[C@@H](C(=O)O)NC(=O)[C@@H]3CCCN3C(=O)[C@H](CCC)NC(=O)[C@H](Cc3c[nH]c4ccccc34)NC(=O)[C@H]([C@H](C)CC)NC(=O)[C@H](CSSC[C@H](NC(=O)CN)C(=O)N2)NC(=O)[C@H](CC)NC(=O)[C@@H]2CCCN2C1=O`, 44.8%.
`CCCC[C@@H]1NC(=O)[C@H](CO)NC(=O)[C@@H]2CSSC[C@@H](C(=O)O)NC(=O)[C@@H]3CCCN3C(=O)[C@H](CCC)NC(=O)[C@H](Cc3c[nH]c4ccccc34)NC(=O)[C@H](Cc3ccccc3)NC(=O)[C@H](CSSC[C@H](NC(=O)CN)C(=O)N2)NC(=O)[C@H](CC)NC(=O)[C@@H]2CCCN2C1=O` (H-GCCS[Nle]P[Abu]CFW[Nva]PC-OH; disulfide 2-8, 3-13): the inhibition is 41.1%.
`CCCC[C@@H]1NC(=O)[C@H](CC)NC(=O)[C@H]([C@H](C)CC)NC(=O)[C@@H]2CSSC[C@H](NC(=O)CN)C(=O)N[C@@H](CSSC[C@@H](C(=O)O)NC(=O)[C@@H]3CCCN3C1=O)C(=O)N[C@@H](CO)C(=O)N[C@@H](Cc1cnc[nH]1)C(=O)N1CCC[C@H]1C(=O)N[C@@H](CC)C(=O)N2`: the inhibition stood at 36.2%.
Take `CCCC[C@@H]1NC(=O)[C@H](CC)NC(=O)[C@H]([C@H](C)CC)NC(=O)[C@@H]2CSSC[C@H](NC(=O)CN)C(=O)N[C@@H](CSSC[C@@H](C(=O)O)NC(=O)[C@H](Cc3ccc(O)cc3)NC1=O)C(=O)N[C@@H](CO)C(=O)N[C@@H](CCCC)C(=O)N1CCC[C@H]1C(=O)N1CCC[C@H]1C(=O)N2`: the inhibition turned out to be 63.8%.
Turning to `CCCC[C@@H]1NC(=O)[C@H](CC)NC(=O)[C@H](Cc2ccccc2)NC(=O)[C@@H]2CSSC[C@H](NC(=O)CN)C(=O)N[C@@H](CSSC[C@@H](C(=O)O)NC(=O)[C@@H]3CCCN3C1=O)C(=O)N[C@@H](CO)C(=O)N[C@@H](CCCC)C(=O)N1CCC[C@H]1C(=O)N[C@@H](CC)C(=O)N2` (H-GCCS[Nle]P[Abu]CF[Abu][Nle]PC-OH; disulfide 2-8, 3-13), the inhibition was determined as 36.6%.
With `CCCC[C@@H]1NC(=O)[C@H](CC)NC(=O)[C@H](Cc2ccccc2)NC(=O)[C@@H]2CSSC[C@H](NC(=O)CN)C(=O)N[C@@H](CSSC[C@@H](C(=O)O)NC(=O)[C@@H]3CCCN3C1=O)C(=O)N[C@@H](CO)C(=O)N[C@@H](Cc1cnc[nH]1)C(=O)N1CCC[C@H]1C(=O)N[C@@H](CC)C(=O)N2` (H-GCCSHP[Abu]CF[Abu][Nle]PC-OH; disulfide 2-8, 3-13) the figure was 35.5%; with `CCC[C@@H]1NC(=O)[C@H](Cc2c[nH]c3ccccc23)NC(=O)[C@H](Cc2ccccc2)NC(=O)[C@@H]2CSSC[C@H](NC(=O)CN)C(=O)N[C@@H](CSSC[C@@H](C(=O)O)NC(=O)[C@H](Cc3ccc(O)cc3)NC1=O)C(=O)N[C@@H](CO)C(=O)N[C@@H](Cc1cnc[nH]1)C(=O)N1CCC[C@H]1C(=O)N[C@@H](CC)C(=O)N2` (H-GCCSHP[Abu]CFW[Nva]YC-OH; disulfide 2-8, 3-13), 72.1%; with `CCCC[C@@H]1NC(=O)[C@H](CO)NC(=O)[C@@H]2CSSC[C@@H](C(=O)O)NC(=O)[C@H](Cc3ccc(O)cc3)NC(=O)[C@H](CCC)NC(=O)[C@H](CC)NC(=O)[C@H]([C@H](C)CC)NC(=O)[C@H](CSSC[C@H](NC(=O)CN)C(=O)N2)NC(=O)[C@@H]2CCCN2C(=O)[C@@H]2CCCN2C1=O`, 50.9%.
Turning to `CCC[C@@H]1NC(=O)[C@H](Cc2c[nH]c3ccccc23)NC(=O)[C@H]([C@H](C)CC)NC(=O)[C@@H]2CSSC[C@H](NC(=O)CN)C(=O)N[C@@H](CSSC[C@@H](C(=O)O)NC(=O)[C@@H]3CCCN3C1=O)C(=O)N[C@@H](CO)C(=O)N[C@@H](Cc1cnc[nH]1)C(=O)N1CCC[C@H]1C(=O)N1CCC[C@H]1C(=O)N2`, the inhibition came to 44.8%.
`CCCC[C@@H]1NC(=O)[C@H](CC2C=Nc3ccccc32)NC(=O)[C@H]([C@H](C)CC)NC(=O)[C@@H]2CSSC[C@H](NC(=O)CN)C(=O)N[C@@H](CSSC[C@@H](C(=O)O)NC(=O)[C@@H]3CCCN3C1=O)C(=O)N[C@@H](CO)C(=O)N[C@@H](Cc1cnc[nH]1)C(=O)N1CCC[C@H]1C(=O)N[C@@H](CC)C(=O)N2` (some centres undefined): the inhibition worked out at 15.4%.
Take `CCCC[C@@H]1NC(=O)[C@H](CC2C=Nc3ccccc32)NC(=O)[C@H](Cc2ccccc2)NC(=O)[C@@H]2CSSC[C@H](NC(=O)CN)C(=O)N[C@@H](CSSC[C@@H](C(=O)O)NC(=O)[C@@H]3CCCN3C1=O)C(=O)N[C@@H](CO)C(=O)N[C@@H](Cc1cnc[nH]1)C(=O)N1CCC[C@H]1C(=O)N[C@@H](CC)C(=O)N2` (some centres undefined) (H-GCCSHP[Abu]CF[X1][Nle]PC-OH; disulfide 2-8, 3-13): the inhibition came out at 22.3%.
For `CCCC[C@@H]1NC(=O)[C@H](Cc2c[nH]c3ccccc23)NC(=O)[C@H]([C@H](C)CC)NC(=O)[C@@H]2CSSC[C@H](NC(=O)CN)C(=O)N[C@@H](CSSC[C@@H](C(=O)O)NC(=O)[C@H](Cc3ccc(O)cc3)NC1=O)C(=O)N[C@@H](CO)C(=O)N[C@@H](Cc1cnc[nH]1)C(=O)N1CCC[C@H]1C(=O)N[C@@H](CC)C(=O)N2`, the inhibition worked out at 55.7%.
On to `CCC[C@@H]1NC(=O)[C@H](CC)NC(=O)[C@H]([C@H](C)CC)NC(=O)[C@@H]2CSSC[C@H](NC(=O)CN)C(=O)N[C@@H](CSSC[C@@H](C(=O)O)NC(=O)[C@@H]3CCCN3C1=O)C(=O)N[C@@H](CO)C(=O)N[C@@H](Cc1cnc[nH]1)C(=O)N1CCC[C@H]1C(=O)N1CCC[C@H]1C(=O)N2`, for which the inhibition was determined as 45.1%.
`CCCC[C@@H]1NC(=O)[C@H](CO)NC(=O)[C@@H]2CSSC[C@@H](C(=O)O)NC(=O)[C@@H]3CCCN3C(=O)[C@H](CCC)NC(=O)[C@H](CC)NC(=O)[C@H](Cc3ccccc3)NC(=O)[C@H](CSSC[C@H](NC(=O)CN)C(=O)N2)NC(=O)[C@@H]2CCCN2C(=O)[C@@H]2CCCN2C1=O` (H-GCCS[Nle]PPCF[Abu][Nva]PC-OH; disulfide 2-8, 3-13): the inhibition worked out at 35.7%.
With `CCC[C@@H]1NC(=O)[C@H](Cc2c[nH]c3ccccc23)NC(=O)[C@H](Cc2ccccc2)NC(=O)[C@@H]2CSSC[C@H](NC(=O)CN)C(=O)N[C@@H](CSSC[C@@H](C(=O)O)NC(=O)[C@@H]3CCCN3C1=O)C(=O)N[C@@H](CO)C(=O)N[C@@H](Cc1cnc[nH]1)C(=O)N1CCC[C@H]1C(=O)N1CCC[C@H]1C(=O)N2` (H-GCCSHPPCFW[Nva]PC-OH; disulfide 2-8, 3-13) the figure was 49%; with `CCCC[C@@H]1NC(=O)[C@H](Cc2c[nH]c3ccccc23)NC(=O)[C@H]([C@H](C)CC)NC(=O)[C@@H]2CSSC[C@H](NC(=O)CN)C(=O)N[C@@H](CSSC[C@@H](C(=O)O)NC(=O)[C@@H]3CCCN3C1=O)C(=O)N[C@@H](CO)C(=O)N[C@@H](Cc1cnc[nH]1)C(=O)N1CCC[C@H]1C(=O)N1CCC[C@H]1C(=O)N2`, 10.1%.
Under `CCCC[C@@H]1NC(=O)[C@H](CC)NC(=O)[C@H](Cc2ccccc2)NC(=O)[C@@H]2CSSC[C@H](NC(=O)CN)C(=O)N[C@@H](CSSC[C@@H](C(=O)O)NC(=O)[C@@H]3CCCN3C1=O)C(=O)N[C@@H](CO)C(=O)N[C@@H](CCCC)C(=O)N1CCC[C@H]1C(=O)N1CCC[C@H]1C(=O)N2` (H-GCCS[Nle]PPCF[Abu][Nle]PC-OH; disulfide 2-8, 3-13) stands 54.6%; under `CCCC[C@@H]1NC(=O)[C@H](CO)NC(=O)[C@@H]2CSSC[C@@H](C(=O)O)NC(=O)[C@H](Cc3ccc(O)cc3)NC(=O)[C@H](CCC)NC(=O)[C@H](CC)NC(=O)[C@H]([C@H](C)CC)NC(=O)[C@H](CSSC[C@H](NC(=O)CN)C(=O)N2)NC(=O)[C@H](CC)NC(=O)[C@@H]2CCCN2C1=O`, 59.4%.
As to `CCC[C@@H]1NC(=O)[C@H](CC)NC(=O)[C@H](Cc2ccccc2)NC(=O)[C@@H]2CSSC[C@H](NC(=O)CN)C(=O)N[C@@H](CSSC[C@@H](C(=O)O)NC(=O)[C@@H]3CCCN3C1=O)C(=O)N[C@@H](CO)C(=O)N[C@@H](Cc1cnc[nH]1)C(=O)N1CCC[C@H]1C(=O)N[C@@H](CC)C(=O)N2` (H-GCCSHP[Abu]CF[Abu][Nva]PC-OH; disulfide 2-8, 3-13), the inhibition came out at 47%.
On to `CCCC[C@@H]1NC(=O)[C@H](CO)NC(=O)[C@@H]2CSSC[C@@H](C(=O)O)NC(=O)[C@@H]3CCCN3C(=O)[C@H](CCC)NC(=O)[C@H](CC)NC(=O)[C@H]([C@H](C)CC)NC(=O)[C@H](CSSC[C@H](NC(=O)CN)C(=O)N2)NC(=O)[C@@H]2CCCN2C(=O)[C@@H]2CCCN2C1=O`, for which the inhibition was found to be 45.7%.
With `CCC[C@@H]1NC(=O)[C@H](CC)NC(=O)[C@H](Cc2ccccc2)NC(=O)[C@@H]2CSSC[C@H](NC(=O)CN)C(=O)N[C@@H](CSSC[C@@H](C(=O)O)NC(=O)[C@@H]3CCCN3C1=O)C(=O)N[C@@H](CO)C(=O)N[C@@H](Cc1cnc[nH]1)C(=O)N1CCC[C@H]1C(=O)N1CCC[C@H]1C(=O)N2` (H-GCCSHPPCF[Abu][Nva]PC-OH; disulfide 2-8, 3-13) the figure was 36%.
